Source: ChEMBL document CHEMBL1123553, “Synthesis and antimalarial and antitumor effects of 2-amino-4-(hydrazino and hydroxyamino)-6-[(aryl)thio]quinazolines” (1987)

Assays:
Assay type in all cases: functional
L1210 [1] = test: Anti tumor activity against L1210 leukemia in tissue culture and the molar concentration required to reduce the number of L1210 cells; settings: Mus musculus, L1210, read-out: ID50
Method in brief: (§1)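 L1210 leukemia cells in tissue culture were incubated with the test drug for 2 days and the cell number was then assessed. ID50 is the molar drug concentration that reduces the number of L1210 cells by 50%.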

Mus musculus [2] = test: Antimalarial activity against Plasmodium berghei strain in mice (Mus musculus) by parentral route and change in mean survival time in days was determined at 320 mg/kg subcutaneous dose
Method in brief: (§2)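 Normal drug-sensitive P. berghei strain in mice. Test agents dissolved or suspended in peanut oil and given as a single sc dose 72 h postinfection, five mice per dose group. ΔMST = mean survival time of treated mice minus that of controls (days). 60-day survivors are excluded from the treated mean and scored as cured. Minimum active response is a 100% increase in MSTT.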

Mus musculus [3] = test: Antimalarial activity against Plasmodium berghei strain in mice (Mus musculus) by parentral route and change in mean survival time in days was determined at 80 mg/kg subcutaneous dose; method in brief: as §2
Mus musculus [4] = test: Antimalarial activity against Plasmodium berghei strain in mice (Mus musculus) by parentral route and change in mean survival time in days was determined at 40 mg/kg subcutaneous dose; method in brief: as §2
Mus musculus [5] = test: Antimalarial activity against Plasmodium berghei strain in mice (Mus musculus) by parentral route and change in mean survival time in days was determined at 160 mg/kg subcutaneous dose; method in brief: as §2
Mus musculus [6] = test: Antimalarial activity against Plasmodium berghei strain in mice (Mus musculus) by parentral route and change in mean survival time in days was determined at 640 mg/kg subcutaneous dose; method in brief: as §2
L1210 [7] = test: Anti tumor activity against L1210 leukemia in tissue culture and the molar concentration required to reduce the number of L1210 cells by 50% was determined.; settings: Mus musculus, L1210, read-out: ID50; method in brief: as §1

Structure (SMILES)	IC50 (L1210 [1]) [µM]	Delta MST (Mus musculus [2]) [days]	Delta MST (Mus musculus [3]) [days]	Delta MST (Mus musculus [4]) [days]	Delta MST (Mus musculus [5]) [days]	Delta MST (Mus musculus [6]) [days]	IC50 (L1210 [7]) [µM]
Nc1nc(N)c2cc(S(=O)(=O)c3ccc4ccccc4c3)ccc2n1	0.11	–	–	–	–	–	–
CONc1nc(N)nc2ccc(S(=O)(=O)c3ccc4ccccc4c3)cc12	–	12.7	5.7	3.9	9.1	–	–
NNc1nc(N)nc2ccc(Sc3cccc(C(F)(F)F)c3)cc12	–	11.9	3.1	0.5	6.9	15.7	–
Nc1nc(NO)c2cc(S(=O)(=O)c3ccc4ccccc4c3)ccc2n1	–	14.1	8.9	6.1	11.1	15.3	–
NNc1nc(N)nc2ccc(S(=O)(=O)c3ccc4ccccc4c3)cc12	–	3.5	1.3	0.5	2.3	4.5	–
CONc1nc(N)nc2ccc(Sc3cccc(C(F)(F)F)c3)cc12	–	–	6.9	5.7	9.7	–	24
CN(N)c1nc(N)nc2ccc(S(=O)(=O)c3ccc4ccccc4c3)cc12	–	7.1	2.3	0.5	4.3	10.7	–
ONc1nc(NO)c2cc(Sc3cccc(C(F)(F)F)c3)ccc2n1	–	10.7	3.1	1.7	9.7	–	–
CN(N)c1nc(N)nc2ccc(Sc3cccc(C(F)(F)F)c3)cc12	–	–	8.9	5.7	12.3	–	–
Nc1nc(NO)c2cc(Sc3cccc(C(F)(F)F)c3)ccc2n1	–	10.3	5.1	3.5	8.1	–	–
O=S(=O)(c1ccc2ccccc2c1)c1ccc2nc(NO)nc(NO)c2c1	–	8.1	3.3	1.1	5.9	10.7	–
